Test results published in paper PMC7688529 (British Journal of Clinical Pharmacology, 2020).
Like-named read-outs stand apart in the source and are kept apart here.

Legend:
[1] = assay type: in vivo, human; settings: for CVw of AUC0‐t / CVw of AUC0‐∞ / CVw of Cmax: intrasubject coefficient of variation; for Tmax: median (range)
Method in brief: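 Healthy subjects; randomized crossover; single oral fasted dose of the 10 mg/40 mg macitentan/tadalafil FDC vs a free combination with US-sourced tadalafil; evaluated per group. Fluids withheld 1 h pre- to 1 h post-dose; observation 216–288 h. Macitentan/ACT-132577 by LC-MS/MS after acetonitrile/ethanol protein precipitation; tadalafil by LC-MS/MS after tert-butyl methyl ether extraction. Geometric mean ratios with 90% CI and intrasubject variability from a mixed-effects model.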

[2] = assay type: in vivo, human; settings: for Ratio of geometric means (treatment A/B; 90% CI) of AUC0‐t / Ratio of geometric means (treatment A/B; 90% CI) of AUC0‐∞ / Ratio of geometric means (treatment A/B; 90% CI) of Cmax: FDC‐2 vs free combination (EU‐sourced tadalafil); for CVw of AUC0‐t / CVw of AUC0‐∞ / CVw of Cmax: FDC‐2 vs free combination, intrasubject coefficient of variation; for AUC / Cmax / half-life: geometric mean (95% CI); for Cmax: Treatment A FDC (FDC‐2, 10 mg/40 mg), single dose, fasted, healthy subjects
Method in brief: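 Healthy subjects randomized to A/B or B/A. Single oral dose: 10 mg/40 mg FDC, or macitentan 10 mg plus 2 × 20 mg EU-sourced tadalafil. Fasted ≥10 h pre- to 4 h post-dose. Blood (K3EDTA) from predose to 216 h; spun ~1500 g, 10 min, 4 ± 2°C; stored ≤ −75°C, light-protected. LC-MS/MS with isotope-labelled standards. Geometric mean ratios (90% CI) and CVw from mixed-effects model.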

[3] = Study AC‐077‐101: safety and tolerability evaluation; assay type: in vivo, human; settings: both studies AC‐077‐101 and AC‐077‐103; administered as FDC product or as a free combination
[4] = Stability in human plasma samples; assay type: physicochemical
[5] = Group 1, FDC‐1 vs free combination (US‐sourced tadalafil)
[6] = Group 1, FDC‐1 vs free combination
[7] = Group 2, FDC‐2 vs free combination (US‐sourced tadalafil)
[8] = Group 2, FDC‐2 vs free combination
[9] = human, plasma, oral, Group 1, Treatment A FDC‐1 (macitentan/tadalafil 10 mg/40 mg), single dose, fasted, healthy subjects, geometric mean (95% CI)
[10] = human, plasma, oral, Group 2, Treatment B free combination (US‐sourced tadalafil), geometric mean (95% CI)
[11] = human, plasma, oral, t1/2, Group 1, Treatment A FDC‐1, geometric mean (95% CI)
[12] = human, plasma, oral, t1/2, Group 1, Treatment B free combination (US‐sourced tadalafil), geometric mean (95% CI)
[13] = human, plasma, oral, t1/2, Group 2, Treatment A FDC‐2, geometric mean (95% CI)
[14] = human, plasma, oral, t1/2, Group 2, Treatment B free combination (US‐sourced tadalafil), geometric mean (95% CI)
[15] = human, plasma, oral, tmax, Group 1, Treatment A FDC‐1
[16] = human, plasma, oral, tmax, Group 1, Treatment B free combination (US‐sourced tadalafil)
[17] = human, plasma, oral, tmax, Group 2, Treatment A FDC‐2
[18] = human, plasma, oral, tmax, Group 2, Treatment B free combination (US‐sourced tadalafil)
[19] = Treatment B free combination (EU‐sourced tadalafil), median (range)
[20] = human, plasma, oral, t1/2, Treatment A FDC (FDC‐2)
[21] = human, plasma, oral, t1/2, Treatment B free combination (EU‐sourced tadalafil)

CCCNS(=O)(=O)Nc1ncnc(OCCOc2ncc(Br)cn2)c1-c1ccc(Br)cc1 [Macitentan, macitentan]
Geometric means ratio (treatment A/B; 90% CI) of AUC0‐t [1, 5]: 0.9815 (0.9527, 1.0113)
Geometric means ratio (treatment A/B; 90% CI) of AUC0‐∞ [1, 5]: 0.9818 (0.9537, 1.0109)
Geometric means ratio (treatment A/B; 90% CI) of Cmax [1, 5]: 1.0045 (0.9631, 1.0478)
CVw of AUC0‐t [1, 6]: 9.54%
CVw of AUC0‐∞ [1, 6]: 9.31%
CVw of Cmax [1, 6]: 13.50%
AUC higher after FDC‐2 than after free combination ([1]; Group 2): approximately 10%
Cmax higher after FDC‐2 than after free combination ([1]; Group 2): approximately 19%
Geometric means ratio (treatment A/B; 90% CI) of AUC0‐t [1, 7]: 1.1014 (1.0652, 1.1389)
Geometric means ratio (treatment A/B; 90% CI) of AUC0‐∞ [1, 7]: 1.0981 (1.0641, 1.1332)
Geometric means ratio (treatment A/B; 90% CI) of Cmax [1, 7]: 1.1901 (1.1374, 1.2451)
CVw of AUC0‐t [1, 8]: 10.80%
CVw of AUC0‐∞ [1, 8]: 10.16%
CVw of Cmax [1, 8]: 14.64%
AUC ([1]; human, plasma, oral, AUC0‐t, Group 1, Treatment A FDC‐1, geometric mean (95% CI)): 4.32 µg·h/mL
AUC ([1]; human, plasma, oral, AUC0‐t, Group 1, Treatment B free combination (US‐sourced tadalafil), geometric mean (95% CI)): 4.4 µg·h/mL
AUC ([1]; human, plasma, oral, AUC0‐t, Group 2, Treatment A FDC‐2, geometric mean (95% CI)): 4.74 µg·h/mL
AUC ([1]; human, plasma, oral, AUC0‐t, Group 2, Treatment B free combination (US‐sourced tadalafil), geometric mean (95% CI)): 4.3 µg·h/mL
AUC ([1]; human, plasma, oral, AUC0‐∞, Group 1, Treatment A FDC‐1, geometric mean (95% CI)): 4.43 µg·h/mL
AUC ([1]; human, plasma, oral, AUC0‐∞, Group 1, Treatment B free combination (US‐sourced tadalafil), geometric mean (95% CI)): 4.51 µg·h/mL
AUC ([1]; human, plasma, oral, AUC0‐∞, Group 2, Treatment A FDC‐2, geometric mean (95% CI)): 4.83 µg·h/mL
AUC ([1]; human, plasma, oral, AUC0‐∞, Group 2, Treatment B free combination (US‐sourced tadalafil), geometric mean (95% CI)): 4.39 µg·h/mL
Cmax [1, 9]: 0.169 µg/mL
Cmax [1, 10]: 0.163 µg/mL
half-life [1, 11]: 13.8 h
half-life [1, 12]: 14 h
half-life [1, 13]: 13.8 h
half-life [1, 14]: 14.4 h
Tmax [1, 15]: 9 h
Tmax [1, 16]: 9 h
Tmax [1, 17]: 9 h
Tmax [1, 18]: 9 h
Ratio of geometric means (treatment A/B; 90% CI) of AUC0‐t [2]: 1.0038 (0.9677, 1.0413)
Ratio of geometric means (treatment A/B; 90% CI) of AUC0‐∞ [2]: 1.0015 (0.9675, 1.0367)
Ratio of geometric means (treatment A/B; 90% CI) of Cmax [2]: 1.0608 (1.0014, 1.1238)
CVw of AUC0‐t [2]: 8.94%
CVw of AUC0‐∞ [2]: 8.42%
CVw of Cmax [2]: 14.10%
Tmax [2, 19]: 9.00 (4.2–24.0) h
Tmax ([2]; human, plasma, oral): 9 h
AUC ([2]; human, plasma, oral, AUC0‐t, Treatment A FDC (FDC‐2)): 5.81 µg·h/mL
AUC ([2]; human, plasma, oral, AUC0‐t, Treatment B free combination (EU‐sourced tadalafil)): 5.79 µg·h/mL
AUC ([2]; human, plasma, oral, AUC0‐∞, Treatment A FDC (FDC‐2)): 5.89 µg·h/mL
AUC ([2]; human, plasma, oral, AUC0‐∞, Treatment B free combination (EU‐sourced tadalafil)): 5.88 µg·h/mL
Cmax ([2]; human, plasma, oral): 0.175 µg/mL
half-life [2, 20]: 16.1 h
half-life [2, 21]: 16.1 h
tolerability [3]: well tolerated
stability in plasma samples at room‐temperature [4]: at least 3 days
stability in plasma samples, freeze/thaw cycles [4]: at least 3 freeze/thaw cycles
stability in plasma samples, storage at −20°C [4]: ≥ 36 months

CN1CC(=O)N2[C@H](c3ccc4c(c3)OCO4)c3[nH]c4ccccc4c3C[C@@H]2C1=O [Tadalafil, tadalafil]
lower bound of the 90% CI of the geometric mean ratio of Cmax ([1]; FDC‐1 vs free combination, bioequivalence limits 0.8000–1.2500): 0.7167
AUC lower after FDC‐1 than after free combination ([1]; Group 1): ~8%
Cmax lower after FDC‐1 than after free combination ([1]; Group 1): approximately 24%
Geometric means ratio (treatment A/B; 90% CI) of AUC0‐t [1, 5]: 0.9151 (0.8687, 0.9639)
Geometric means ratio (treatment A/B; 90% CI) of AUC0‐∞ [1, 5]: 0.9172 (0.8707, 0.9662)
Geometric means ratio (treatment A/B; 90% CI) of Cmax [1, 5]: 0.7588 (0.7167, 0.8034)
CVw of AUC0‐t [1, 6]: 16.71%
CVw of AUC0‐∞ [1, 6]: 16.70%
CVw of Cmax [1, 6]: 18.38%
t1/2 ([1]; Group 1, Treatment B free combination (US‐sourced tadalafil), geometric mean (95% CI)): 18.066 (16.472, 19.815) h
Tmax ([1]; Group 1, Treatment B free combination (US‐sourced tadalafil)): 3.00 (1.0–5.0) h
Geometric means ratio (treatment A/B; 90% CI) of AUC0‐t [1, 7]: 0.9764 (0.9293, 1.0259)
Geometric means ratio (treatment A/B; 90% CI) of AUC0‐∞ [1, 7]: 0.9765 (0.9293, 1.0260)
Geometric means ratio (treatment A/B; 90% CI) of Cmax [1, 7]: 0.9576 (0.9063, 1.0118)
CVw of AUC0‐t [1, 8]: 16.01%
CVw of AUC0‐∞ [1, 8]: 16.02%
CVw of Cmax [1, 8]: 17.86%
Cmax [1, 9]: 0.385 µg/mL
Cmax [1, 10]: 0.49 µg/mL
half-life [1, 11]: 18.4 h
half-life [1, 13]: 18.1 h
half-life [1, 14]: 18.5 h
Tmax [1, 15]: 4 h
Tmax [1, 16]: ~3 h
Tmax [1, 17]: 3 h
Tmax [1, 18]: 3 h
Ratio of geometric means (treatment A/B; 90% CI) of AUC0‐t [2]: 1.0040 (0.9584, 1.0517)
Ratio of geometric means (treatment A/B; 90% CI) of AUC0‐∞ [2]: 1.0047 (0.9591, 1.0525)
Ratio of geometric means (treatment A/B; 90% CI) of Cmax [2]: 0.9015 (0.8413, 0.9661)
CVw of AUC0‐t [2]: 11.35%
CVw of AUC0‐∞ [2]: 11.34%
CVw of Cmax [2]: 16.96%
Tmax [2, 19]: 1.75 (1.0–5.0) h
Cmax ([2]; human, plasma, oral): 0.539 µg/mL
half-life [2, 20]: 23.3 h
half-life [2, 21]: 22.6 h
Tmax ([2]; human, plasma, oral, tmax, Treatment A FDC (FDC‐2), median (range)): 2 h
tolerability [3]: well tolerated
stability in plasma samples at room‐temperature [4]: at least 6 hours
stability in plasma samples, freeze/thaw cycles [4]: ≥ 3 freeze/thaw cycles

NS(=O)(=O)Nc1ncnc(OCCOc2ncc(Br)cn2)c1-c1ccc(Br)cc1 [ACT‐132577]
Geometric means ratio (treatment A/B; 90% CI) of AUC0‐t [1, 5]: 0.9826(0.9550, 1.0110)
Geometric means ratio (treatment A/B; 90% CI) of AUC0‐∞ [1, 5]: 0.9836(0.9572, 1.0107)
Geometric means ratio (treatment A/B; 90% CI) of Cmax [1, 5]: 0.9935 (0.9616, 1.0264)
CVw of AUC0‐t [1, 6]: 9.03%
CVw of AUC0‐∞ [1, 6]: 8.61%
CVw of Cmax [1, 6]: 10.32%
AUC higher after FDC‐2 than after free combination ([1]; Group 2): ~9%
Cmax higher after FDC‐2 than after free combination ([1]; Group 2): approximately 10%
Geometric means ratio (treatment A/B; 90% CI) of AUC0‐t [1, 7]: 1.0925 (1.0545, 1.1319)
Geometric means ratio (treatment A/B; 90% CI) of AUC0‐∞ [1, 7]: 1.0884 (1.0502, 1.1281)
Geometric means ratio (treatment A/B; 90% CI) of Cmax [1, 7]: 1.0983 (1.0470, 1.1520)
CVw of AUC0‐t [1, 8]: 11.20%
CVw of AUC0‐∞ [1, 8]: 11.31%
CVw of Cmax [1, 8]: 15.15%
Cmax [1, 9]: 0.158 µg/mL
Cmax [1, 10]: 0.15 µg/mL
half-life [1, 12]: 48.5 h
half-life [1, 13]: 50.5 h
half-life [1, 14]: 50.3 h
Tmax [1, 15]: 48 h
Tmax [1, 16]: 48 h
Tmax [1, 17]: 48 h
Tmax [1, 18]: 48 h
Ratio of geometric means (treatment A/B; 90% CI) of AUC0‐t [2]: 0.9970 (0.9651, 1.0300)
Ratio of geometric means (treatment A/B; 90% CI) of AUC0‐∞ [2]: 0.9936 (0.9619, 1.0264)
Ratio of geometric means (treatment A/B; 90% CI) of Cmax [2]: 1.0198 (0.9819, 1.0591)
CVw of AUC0‐t [2]: 7.93%
CVw of AUC0‐∞ [2]: 7.91%
CVw of Cmax [2]: 9.24%
Tmax [2, 19]: 48.00 (24.0–72.1) h
Tmax ([2]; human, plasma, oral): 48 h
Cmax ([2]; human, plasma, oral): 0.163 µg/mL
half-life [2, 20]: 49.4 h
half-life [2, 21]: 50.4 h
stability in plasma samples at room‐temperature [4]: at least 3 days
stability in plasma samples, freeze/thaw cycles [4]: at least 3 freeze/thaw cycles
stability in plasma samples, storage at −20°C [4]: ≥ 36 months
